Molecules are shown by their SMILES. Converted amounts (≈) assume the structure as drawn.

The subject of data set [1] is Escherichia coli. The experiment in a line: Antimicrobial activity against extended spectrum beta lactamase expressing Escherichia coli by spectrophotometry. In kind it is functional. An outline of the steps: (§1)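 Broth microdilution in Mueller–Hinton broth. Two-fold dilutions from 256 to 0.125 µg/mL. Inoculum 10^5 c.f.u./mL, diluted from a McFarland 0.5 culture. Incubated at 35 °C for 24 h and 48 h in a humid chamber, triplicate.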

The subject of data set [2] is Acinetobacter baumannii. The data set can be described thus: Antimicrobial activity against cephalosporin-resistant Acinetobacter baumannii by spectrophotometry. Type of data set: functional. In a few lines:
as §1

Data set [3] concerns Enterococcus faecalis. The data set can be described thus: Antimicrobial activity against cephalosporin-resistant Enterococcus faecalis by spectrophotometry. In kind it is functional. An outline of the steps:
as §1

Data set [4] deals with Enterococcus faecalis. The data set can be described thus: Antimicrobial activity against Enterococcus faecalis ATCC 29212 by spectrophotometry. Type of data set: functional. In a few lines: as §1
Data set [5] has as its system Bacillus subtilis. The experiment in a line: Antimicrobial activity against Bacillus subtilis ATCC 6633 by spectrophotometry. In kind it is functional. In a few lines: as §1
Data set [6] relates to Proteus mirabilis. The experiment in a line: Antimicrobial activity against extended spectrum beta lactamase expressing Proteus mirabilis by spectrophotometry. In kind it is functional. In a few lines: as §1
The subject of data set [7] is Acinetobacter baumannii. The experiment in a line: Antimicrobial activity against Acinetobacter baumannii RSKK 02026 by spectrophotometry. Type of data set: functional. An outline of the steps:
as §1

Data set [8] concerns Klebsiella pneumoniae. The data set can be described thus: Antimicrobial activity against Klebsiella pneumoniae RSKK 574 by spectrophotometry. Type of data set: functional. An outline of the steps:
as §1

Data set [9] relates to Bacillus subtilis. The data set can be described thus: Antimicrobial activity against ceftriaxone-resistant Bacillus subtilis by spectrophotometry. In kind it is functional. In a few lines:
as §1

The subject of data set [10] is Klebsiella pneumoniae. The experiment in a line: Antimicrobial activity against extended spectrum beta lactamase expressing Klebsiella pneumoniae by spectrophotometry. Type of data set: functional. An outline of the steps: as §1
Another data set deals with Staphylococcus aureus. The experiment in a line: Antimicrobial activity against methicillin-resistant Staphylococcus aureus by spectrophotometry. In kind it is functional. In a few lines: as §1
Data set [11] deals with Proteus mirabilis. The data set can be described thus: Antimicrobial activity against Proteus mirabilis ATCC 7002 by spectrophotometry. Type of data set: functional. In a few lines: as §1
Data set [12] deals with Escherichia coli. The experiment in a line: Antimicrobial activity against Escherichia coli ATCC 35218 by spectrophotometry. Type of data set: functional. In a few lines:
as §1

Data set [13] can be described thus: Cytotoxicity against MDBK cells after 48 hrs. Type of data set: cell-based, Bos taurus. Particulars: cattle.
The subject of data set [14] is Pseudomonas aeruginosa. The experiment in a line: microbe, parasite or virus in culture. The settings on record: ATCC 10145.
For data set [15], the system named is Pseudomonas aeruginosa. The data set can be described thus: Antimicrobial activity against trimethoprim-sulfamethoxazole and tazobactum-induced Pseudomonas aeruginosa by spectrophotometry. Type of data set: functional. In a few lines: as §1
The test system of the next data set is Candida albicans. The data set can be described thus: Antifungal activity against Candida albicans ATCC 10231 by spectrophotometry. In kind it is functional. An outline of the steps: (§2)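 Yeast broth microdilution in RPMI-1640 with L-glutamine, buffered to pH 7 with MOPS. Inoculum 10^5 c.f.u./mL, prepared by the spectrophotometric method. Two-fold dilutions from 256 to 0.125 µg/mL. Incubated at 35 °C for 24 h and 48 h in a humid chamber, triplicate.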

Data set [16] is described as follows: Cytotoxicity against african green monkey Vero cells after 48 hrs. In kind it is cell-based. Particulars: chlorocebus sabaeus. An outline of the steps: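 Confluent cell monolayers exposed to two-fold (Log2) dilutions of each sample (51.2–0.012 µg/mL) in EMEM, 5% CO2, 37 °C, 48 h. Scored by light microscopy against untreated cultures; rows damaging all cells counted toxic. Maximum non-toxic concentration (MNTC, µg/mL) taken as highest concentration leaving cells unaffected. Vero grown in EMEM/10% fetal calf serum with streptomycin/penicillin.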

In the next data set the test system is Candida parapsilosis. The experiment in a line: Antifungal activity against Candida parapsilosis ATCC 22019 by spectrophotometry. Type of data set: functional. Particulars: Lodderomyces parapsilosis. An outline of the steps:
as §2

Another data set has as its system Human respirovirus 3. The data set can be described thus: Antiviral activity against parainfluenza-3 virus infected in Vero cells assessed as reduction of virus-induced cytopathic effect. Type of data set: functional. In a few lines: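 Vero cells grown in EMEM with 10% fetal calf serum. Two-fold dilutions from 51.2 to 0.012 µg/mL, with PI-3 added at its TCID50-based titre, held 2 h at 37 °C in 5% CO2. CPE scored by microscope against untreated controls, giving the CPE-inhibitory concentration range.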
(Damage to the host cells serves as the signal in cytopathic effect assays.)

Regarding `CC1(C)S[C@@H]2[C@H](NC(=O)[C@H](N)c3ccccc3)C(=O)N2[C@H]1C(=O)O` [AMPICILLIN], the MIC in the data set with Escherichia coli [1] was above 128 µg/mL; in the data set with Acinetobacter baumannii [2] it was above 128 µg/mL; in the data set with Enterococcus faecalis [3], above 128 µg/mL; in the data set on Enterococcus faecalis [4], 0.5 µg/mL (≈ 1.43 µM); against Bacillus subtilis [5] it was 0.12 µg/mL (≈ 0.343 µM); with Proteus mirabilis [6], above 128 µg/mL. In addition, the MIC with Acinetobacter baumannii [7] is 2 µg/mL (≈ 5.72 µM); in the data set with Klebsiella pneumoniae [8] it was 2 µg/mL (≈ 5.72 µM); with Bacillus subtilis [9] it was 0.5 µg/mL (≈ 1.43 µM); against Klebsiella pneumoniae [10], above 128 µg/mL; against Staphylococcus aureus, above 128 µg/mL; with Proteus mirabilis [11] it was 2 µg/mL (≈ 5.72 µM).

On to `O=c1cc(CCl)oc(CN2CCC(O)(c3ccc(Br)cc3)CC2)c1O`, for which the MIC with Escherichia coli [1] came out at 64 µg/mL (≈ 149 µM); against Escherichia coli [12], 4 µg/mL (≈ 9.33 µM); in the data set on Pseudomonas aeruginosa [14], 2 µg/mL (≈ 4.67 µM); against Acinetobacter baumannii [2], 16 µg/mL (≈ 37.3 µM); with Enterococcus faecalis [3], 32 µg/mL (≈ 74.6 µM); with Pseudomonas aeruginosa [15], 16 µg/mL (≈ 37.3 µM). Further, the MIC in the data set with Enterococcus faecalis [4] was 16 µg/mL (≈ 37.3 µM); against Bacillus subtilis [5], 1 µg/mL (≈ 2.33 µM); in the data set with Proteus mirabilis [6], 64 µg/mL (≈ 149 µM); against Acinetobacter baumannii [7], 4 µg/mL (≈ 9.33 µM); against Candida albicans, 4 µg/mL (≈ 9.33 µM); with Klebsiella pneumoniae [8], 4 µg/mL (≈ 9.33 µM). Also, the MIC in the data set with Bacillus subtilis [9] was 2 µg/mL (≈ 4.67 µM); in the data set with Klebsiella pneumoniae [10] it was 64 µg/mL (≈ 149 µM); against Staphylococcus aureus, 64 µg/mL (≈ 149 µM); in the data set with Proteus mirabilis [11] it was 8 µg/mL (≈ 18.7 µM); against Candida parapsilosis, 8 µg/mL (≈ 18.7 µM). In addition, the MNTC at 48 h in data set [13] was found to be 0.4 µg/mL; in [16] it was 0.8 µg/mL. For the same compound, the CPE-inhibitory concentration in the data set on Human respirovirus 3 came out at 0.05 µg/mL.

Take `CC(C)(C)OC(=O)N1CCN(Cc2oc(CCl)cc(=O)c2O)CC1`: the MIC in the data set with Escherichia coli [1] came out at 64 µg/mL (≈ 178 µM); in the data set with Escherichia coli [12], 8 µg/mL (≈ 22.3 µM); with Pseudomonas aeruginosa [14], 4 µg/mL (≈ 11.1 µM); against Acinetobacter baumannii [2], 16 µg/mL (≈ 44.6 µM); with Enterococcus faecalis [3], 128 µg/mL (≈ 357 µM); in the data set with Pseudomonas aeruginosa [15], 16 µg/mL (≈ 44.6 µM). For the same compound, the MIC with Enterococcus faecalis [4] amounted to 8 µg/mL (≈ 22.3 µM); with Bacillus subtilis [5], 1 µg/mL (≈ 2.79 µM); in the data set on Proteus mirabilis [6], 64 µg/mL (≈ 178 µM); against Acinetobacter baumannii [7] it was 8 µg/mL (≈ 22.3 µM); with Candida albicans, 4 µg/mL (≈ 11.1 µM); against Klebsiella pneumoniae [8], 8 µg/mL (≈ 22.3 µM). For the same compound, the MIC against Bacillus subtilis [9] was determined as 2 µg/mL (≈ 5.57 µM); against Klebsiella pneumoniae [10] it was 64 µg/mL (≈ 178 µM); in the data set with Staphylococcus aureus, 128 µg/mL (≈ 357 µM); in the data set with Proteus mirabilis [11], 16 µg/mL (≈ 44.6 µM); against Candida parapsilosis, 8 µg/mL (≈ 22.3 µM). The results for the MNTC at 48 h in data set [13] and in data set [16] were 0.8 µg/mL and 0.4 µg/mL, respectively. In addition, the CPE-inhibitory concentration in the data set with Human respirovirus 3 was 0.2 µg/mL.

`OC(Cn1cncn1)(Cn1cncn1)c1ccc(F)cc1F` [FLUCONAZOLE]: the MIC against Candida albicans came to 2 µg/mL (≈ 6.53 µM); with Candida parapsilosis, 4 µg/mL (≈ 13.1 µM).

With `O=c1cc(CCl)oc(CN2CCN(Cc3ccc(F)cc3)CC2)c1O`, the MIC turned out to be 64 µg/mL (≈ 174 µM) in the data set on Escherichia coli [1]; 16 µg/mL (≈ 43.6 µM) in the data set with Escherichia coli [12]; 16 µg/mL (≈ 43.6 µM) against Pseudomonas aeruginosa [14]; 64 µg/mL (≈ 174 µM) in the data set on Acinetobacter baumannii [2]; 32 µg/mL (≈ 87.2 µM) in the data set with Enterococcus faecalis [3]; 64 µg/mL (≈ 174 µM) in the data set on Pseudomonas aeruginosa [15]. Besides, the MIC is 16 µg/mL (≈ 43.6 µM) with Enterococcus faecalis [4]; 32 µg/mL (≈ 87.2 µM) with Bacillus subtilis [5]; 64 µg/mL (≈ 174 µM) against Proteus mirabilis [6]; 32 µg/mL (≈ 87.2 µM) against Acinetobacter baumannii [7]; 16 µg/mL (≈ 43.6 µM) in the data set with Candida albicans; 16 µg/mL (≈ 43.6 µM) in the data set with Klebsiella pneumoniae [8]. Also, the MIC in the data set with Bacillus subtilis [9] turned out to be 64 µg/mL (≈ 174 µM); in the data set on Klebsiella pneumoniae [10] it was 64 µg/mL (≈ 174 µM); against Staphylococcus aureus, 64 µg/mL (≈ 174 µM); in the data set with Proteus mirabilis [11], 16 µg/mL (≈ 43.6 µM); with Candida parapsilosis it was 16 µg/mL (≈ 43.6 µM). The results for the MNTC at 48 h in [13] and in data set [16] were 1.6 µg/mL and 0.4 µg/mL, respectively. The CPE-inhibitory concentration with Human respirovirus 3 was 0.05 µg/mL.

For `O=c1cc(CCl)oc(CN2CCN(C(c3ccccc3)c3ccc(Cl)cc3)CC2)c1O` (stereo not drawn), the MIC against Escherichia coli [1] turned out to be 64 µg/mL (≈ 139 µM); in the data set with Escherichia coli [12] it was 4 µg/mL (≈ 8.71 µM); against Pseudomonas aeruginosa [14], 2 µg/mL (≈ 4.35 µM); with Acinetobacter baumannii [2], 16 µg/mL (≈ 34.8 µM); against Enterococcus faecalis [3], 32 µg/mL (≈ 69.7 µM); against Pseudomonas aeruginosa [15], 16 µg/mL (≈ 34.8 µM). The MIC in the data set with Enterococcus faecalis [4] came out at 16 µg/mL (≈ 34.8 µM); in the data set on Bacillus subtilis [5] it was 1 µg/mL (≈ 2.18 µM); in the data set with Proteus mirabilis [6] it was 64 µg/mL (≈ 139 µM); in the data set with Acinetobacter baumannii [7] it was 4 µg/mL (≈ 8.71 µM); in the data set on Candida albicans, 4 µg/mL (≈ 8.71 µM); against Klebsiella pneumoniae [8], 4 µg/mL (≈ 8.71 µM). Moreover, the MIC amounted to 2 µg/mL (≈ 4.35 µM) against Bacillus subtilis [9]; 64 µg/mL (≈ 139 µM) in the data set with Klebsiella pneumoniae [10]; 64 µg/mL (≈ 139 µM) in the data set with Staphylococcus aureus; 8 µg/mL (≈ 17.4 µM) with Proteus mirabilis [11]; 8 µg/mL (≈ 17.4 µM) against Candida parapsilosis. The MNTC at 48 h in data set [13] and in data set [16] was 0.4 µg/mL throughout. Also, the CPE-inhibitory concentration in the data set with Human respirovirus 3 was 0.1 µg/mL.

For `CC(=O)C1(c2ccccc2)CCN(Cc2oc(CCl)cc(=O)c2O)CC1`, the MIC was 64 µg/mL (≈ 170 µM) against Escherichia coli [1]; 8 µg/mL (≈ 21.3 µM) against Escherichia coli [12]; 4 µg/mL (≈ 10.6 µM) against Pseudomonas aeruginosa [14]; 16 µg/mL (≈ 42.6 µM) in the data set with Acinetobacter baumannii [2]; 128 µg/mL (≈ 341 µM) in the data set with Enterococcus faecalis [3]; 16 µg/mL (≈ 42.6 µM) against Pseudomonas aeruginosa [15]. Besides, the MIC was determined as 64 µg/mL (≈ 170 µM) with Enterococcus faecalis [4]; 1 µg/mL (≈ 2.66 µM) with Bacillus subtilis [5]; 64 µg/mL (≈ 170 µM) with Proteus mirabilis [6]; 4 µg/mL (≈ 10.6 µM) against Acinetobacter baumannii [7]; 4 µg/mL (≈ 10.6 µM) against Candida albicans; 8 µg/mL (≈ 21.3 µM) in the data set on Klebsiella pneumoniae [8]. The MIC was 2 µg/mL (≈ 5.32 µM) with Bacillus subtilis [9]; 64 µg/mL (≈ 170 µM) in the data set on Klebsiella pneumoniae [10]; 128 µg/mL (≈ 341 µM) in the data set with Staphylococcus aureus; 16 µg/mL (≈ 42.6 µM) in the data set with Proteus mirabilis [11]; 8 µg/mL (≈ 21.3 µM) against Candida parapsilosis. Further, the MNTC at 48 h in data set [13] and in data set [16] was 0.4 µg/mL each time.

(Values after ChEMBL document CHEMBL1240443, “A study of cytotoxicity of novel chlorokojic acid derivatives with their antimicrobial and antiviral activities” (Eur J Med Chem, 2010).)
